High-throughput results (PubChem BioAssay)
MrgX1 allo act = human MrgX1 positive allosteric modulation, primary screen | Q96LB2 | MrgX1-HEK293, Fluo-4 calcium flux, FDSS; active compounds read high | B-score at 10 µM | 310,000 compounds, 0.63% hits | AID 588675;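 active means plate-corrected calcium response at least 3 library SD above typical, normal starting fluorescence, not activating the receptor alone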;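 further: compound read alongside a low EC10 to EC30 dose of BAM8-22 agonist; peak minus trough fluorescence over baseline measured at the second addition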
Target sequence (Q96LB2 whole entry, looked up): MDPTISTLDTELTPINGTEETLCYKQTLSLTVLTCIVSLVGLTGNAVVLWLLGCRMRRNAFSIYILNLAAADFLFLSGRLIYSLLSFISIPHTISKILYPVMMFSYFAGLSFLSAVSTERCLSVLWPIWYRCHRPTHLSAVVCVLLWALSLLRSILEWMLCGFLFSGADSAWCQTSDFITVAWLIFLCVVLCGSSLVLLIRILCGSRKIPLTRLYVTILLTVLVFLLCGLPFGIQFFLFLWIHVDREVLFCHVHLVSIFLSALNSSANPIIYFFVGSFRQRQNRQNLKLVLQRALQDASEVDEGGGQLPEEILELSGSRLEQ
RGS4 inh = human RGS4 inhibition; HEK293 M3R/RGS4 inducible, Fluo-4 calcium flux; active compounds read high; triggered by carbachol at its EC20; B-score at 10 µM; 310,000 compounds, 0.45% hits; AID 463165;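 active means B-score, a plate-corrected calcium signal, over three deviations above library mean, with baseline fluorescence within five deviations of library mean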;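 further: RGS4 expression induced by doxycycline in cells with stable M3 receptor; B-score is computed from the integrated fluorescence ratio over baseline after carbachol; higher B-score means a larger calcium signal and so more RGS4 inhibition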
Target sequence (P49798 whole entry, looked up): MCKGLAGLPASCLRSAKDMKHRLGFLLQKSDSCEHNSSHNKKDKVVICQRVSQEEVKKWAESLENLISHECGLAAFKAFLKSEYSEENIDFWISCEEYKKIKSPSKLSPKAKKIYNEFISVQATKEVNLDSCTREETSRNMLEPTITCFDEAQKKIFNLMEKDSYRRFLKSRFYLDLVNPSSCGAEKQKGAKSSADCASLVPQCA
MrgX1 agonist = activates human MrgX1 receptor signaling; MrgX1-HEK293 cells, Fluo-4 calcium fluorescence, agonist mode; active compounds read high; B-score at 10 µM; 310,000 compounds, 0.44% hits; AID 588627;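 active means calcium response B-score plate-corrected fluorescence ratio at least 3 library SD, with starting fluorescence B-score inside 5 SD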
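Assay system: stable human MrgX1 HEK293 cell line. Quantity: 15,000 cells per well. Schedule: cells plated overnight, dye loaded 0.5 h 37 °C, 0.5 h room temperature. Detection: Fluo-4 NW calcium-flux fluorescence, kinetic read. Read-out basis: peak-minus-minimum fluorescence over baseline, converted to B scores. Control set: positive and negative control wells on each plate.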
RGS4 act = potentiators or activators of RGS4 | HEK293 M3R/inducible RGS4, carbachol calcium flux Fluo4; active compounds read low | B-score at 10 µM | 310,000 compounds, 0.92% hits | AID 463111;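 active means B-score of the integrated calcium signal more than 4 SD below the library mean, with starting fluorescence not abnormally high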;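 further: negative B-score means reduced calcium response which marks RGS4 activation or potentiation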
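test system = HEK293 cells with stable M3R and inducible RGS4 | schedule = recording 10 s baseline at 1 Hz, 100 s post-agonist | technique = Fluo4-AM (2 µM) calcium-flux fluorescence, kinetic read | measure = Agonist-evoked peak-minus-minimum fluorescence over baseline, integrated ratio, B score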
MrgX1 antagonist = blocks BAM8-22 activation of human MrgX1 receptor. MRGX1-HEK293 calcium flux, Fluo-4, BAM8-22 antagonism; active compounds read low. B-score at 10 µM. 310,000 compounds, 1.3% hits. AID 588676;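 active means calcium-response B-score plate-corrected more than 3 library SD below zero, starting fluorescence within 5 deviations, no agonist response on first addition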;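 further: peak minus trough fluorescence over baseline after final BAM8-22 challenge near maximal dose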
Each line names hits and unclear results; the compound was inactive in the other large screens. Most compounds without a hit are left out; they make up all but 3.5% or so of the library.

CCCCOc1cccc(/C=C(\C#N)C(=O)NC2CC2)c1	none
Cc1cc(N2CCCC2)ccc1/C=C1\NC(=S)N(C)C1=O	MrgX1 agonist 44
Cc1ccc(S(=O)(=O)n2c(C)nc3ccccc32)cc1	none
O=C(NCc1ccccc1Cl)c1cnc2n(c1=O)CCS2	MrgX1 antagonist -4.7
COc1cc(/C=C2/C(=N)N3C(=NC2=O)SN=C3S(=O)(=O)C(C)C)ccc1OS(=O)(=O)c1ccccc1	MrgX1 allo act 13
O=C(CSCc1cnn(-c2ccccc2)c1-n1cccc1)NCc1ccc2c(c1)OCO2	RGS4 act -7.3 (no result: MrgX1 allo act, MrgX1 agonist, MrgX1 antagonist)
CC1(C)CC(=O)C2=C(C1)OC1=C(C(=O)CC(C)(C)C1)C2c1ccc(O)cc1O	MrgX1 agonist 36
CC(C)c1ccc(S(=O)(=O)/N=C2/C=C(Sc3ncn[nH]3)C(=O)c3ccccc32)cc1	MrgX1 allo act 8.6 (no result: RGS4 inh, RGS4 act)
O=C1S/C(=C/c2ccc(N3CCOCC3)o2)C(=O)N1Cc1c(F)cccc1Cl	MrgX1 allo act 9.4
COC(=O)/C(=C/c1cn(C)c2ccccc12)[N+](=O)[O-]	RGS4 inh 12 (no result: MrgX1 allo act, MrgX1 agonist, MrgX1 antagonist)
CC1C/C(=C/c2ccco2)C(=O)/C(=C/c2ccco2)C1 (stereo not given)	RGS4 inh 6.6
CCOC(=O)[C@@H]1[C@H]2COc3cc(OC)ccc3[C@@H]2N2C(=O)N(c3ccc(C)cc3)C(=O)[C@@]12C	none
COc1ccccc1CC(=O)Nc1ccon1	none
C/C(=N\Nc1ccc([N+](=O)[O-])cc1)c1ccc(O)cc1	MrgX1 antagonist -5.6
COc1ccc2cc(/C=C3\SC(=S)NC3=O)c(N3CCOCC3)nc2c1	MrgX1 antagonist -6.9
NS(=O)(=O)c1ccc(NC(=O)c2cccc(N3C(=O)c4ccccc4C3=O)c2)cc1	none
Cn1c2ccccc2c2cc(/C=N/NC(=O)c3cc(O)ccc3O)ccc21	RGS4 act -9.04
O=C1c2ccccc2C(=O)N1Nc1ccccc1	none
O=C1/C(=C\c2ccc(Br)cc2)SC(=S)N1NS(=O)(=O)c1ccccc1	none
COC(=O)C1=NN(C(=O)c2ccc(Cl)cc2)C(O)(c2ccccc2)C1 (stereo not given)	MrgX1 agonist 39
O=C1/C(=C/c2ccc(O)c(O)c2)SC(=S)N1Nc1ccccc1	none (no result: MrgX1 allo act, MrgX1 agonist, MrgX1 antagonist)
CC(=O)c1ccc(NC(=O)c2ccc3nc(-c4ccco4)c(-c4ccco4)nc3c2)cc1	MrgX1 antagonist -6.7
O=C(c1ccc(Cn2cc(Br)cn2)cc1)N1N=C(C(F)F)CC1(O)C(F)F (stereo not given)	RGS4 act -7.9
CC1CCN(C(=O)CCC(=O)Nc2nnc(C3CCCCC3)s2)CC1	none
COC(=O)CC1C(=O)NCCN1C(=O)Nc1ccc(Cl)cc1 (stereo not given)	none
COc1ccc(S(=O)(=O)N2CCCCCC2)cc1C(=O)N(C)Cc1ccc(Cl)cc1Cl	MrgX1 allo act 13.9
O=C(Nc1ccc(-c2cn3c(n2)SCC3)cc1)c1ccc2ccccc2n1	RGS4 act -7.4
CCC(C)Nc1nc2c(c(=O)[nH]c(=O)n2C)n1CCOc1ccccc1 (stereo not given)	none
CCOc1c(C=C(C#N)C#N)c2ccccc2n1CC	MrgX1 antagonist -5.39
O=C(Nc1ccncc1)c1ccc2c(c1)S(=O)(=O)c1ccccc1C2=O	none
CCOc1ccc(-c2csc(NC(=O)CSC3=NC(=O)CN3C(C)=O)n2)c2ccccc12	none
Nc1c(C=C2C=CC(=O)C=C2)c(=O)nc2sc(CC(=O)N3CCCC3)nn12	none
CCOc1ccc(C(=O)OCn2nnc3ccccc3c2=O)cc1OC	MrgX1 antagonist -7.6
O=C(O)/C=C/c1ccc(OCc2cccc(F)c2)cc1	MrgX1 antagonist -5.4
COC(=O)CC(NC(=O)Nc1ccccc1F)c1ccc2c(c1)OCO2 (stereo not given)	none
CCn1c(=O)c(C(=O)NNC(=O)c2ccccc2)c(O)c2ccccc21	MrgX1 agonist 30
Cc1cc(OC(=O)c2ccccc2Br)cc(=O)n1C	MrgX1 allo act 10
CCCn1c(O)c(N=NC(=O)CNC(=O)c2ccncc2)c2ccccc21	none
Cc1cc(=O)n2nc(N3CCCC(C(=O)N4CCc5ccccc54)C3)sc2n1 (stereo not given)	RGS4 act -7.7
C/C(=N/NC(=O)c1cc(-c2ccccc2)nc2c(Cl)cccc12)c1cccnc1	none
CSC1=N/C(=C\c2ccc(C)cc2)C(=O)S1	MrgX1 allo act 16
CCOc1cccc2cc(-c3nnc(NCc4ccco4)s3)c(=O)oc12	MrgX1 antagonist -4.8
Cn1cccc1C(=O)/C(C#N)=C/c1ccc(F)cc1	MrgX1 agonist 35
Cc1ccc(-c2onc3ccc(C4OCCO4)cc23)cc1	none
Cc1[nH]n(-c2ccccc2)c(=O)c1C=Nc1ccc(S(N)(=O)=O)cc1	none
Nc1nc(-c2ccccc2)cs1	none
CCN1CCN(C(=O)C(=O)c2c(C)[nH]c3ccccc23)CC1	none
Cc1ccc(CCNC(=O)Cn2ccc3cc(S(=O)(=O)N4CCCC4)ccc32)cc1	none
COc1cccc(C(=O)Nc2ccccc2F)c1	none
Nc1ccc(OCc2ccccc2)cc1	none
CCOc1ccc(C(=O)C(C)OC(=O)CN2C(=O)NC(C)(C)C2=O)cc1 (stereo not given)	none
CC1(C)Cc2c(sc(NC(=O)C3CC(Cl)=CCC3C(=O)O)c2C#N)CO1 (stereo not given)	none
CCOC(=O)c1c2ccccc2[n+]([O-])n1[C@@H](C)C(N)=O	none
O=C(CCN1CCOCC1)Nc1ccc(Cl)cc1	none
O=C(Cc1ccccc1)N1CCN=C1SCc1cccc([N+](=O)[O-])c1	none
Cc1cc2ncn(S(=O)(=O)c3ccc(F)cc3)c2cc1C	none
O=C(Nc1ccccc1O)c1ccccc1O	MrgX1 antagonist -5.8
CCN1CCc2c(sc(NC(=O)Nc3ccc(Cl)c(Cl)c3)c2C(N)=O)C1	none (no result: RGS4 inh, RGS4 act)
O=C(Nc1ccc(OC(F)(F)F)cc1)Nc1cccc([N+](=O)[O-])c1	MrgX1 antagonist -6.6
O=C(O)c1ccccc1N/N=C\c1ccnc2ccccc12	MrgX1 agonist 41
COc1ccc(CC(=O)NNS(=O)(=O)c2ccccc2)cc1OC	MrgX1 antagonist -8
Cc1nn(-c2ccccc2)c(C)c1NC(=O)COC(=O)c1ccc(Cl)c(N)c1	RGS4 act -7
Cc1ccc(S(=O)(=O)Nc2ccc(S(=O)(=O)Nc3nccs3)cc2)c([N+](=O)[O-])c1	none
CCCCNc1c(-c2cccc(-c3cc(C(C)=O)cs3)c2)nc2ccc(C)cn12	RGS4 act -7.08
CC1(C)Cc2c(C#N)c(NC3CCCCC3)nc(-c3ccco3)c2CO1	MrgX1 agonist 29
CC(C)Cc1nc2sc3c(c2c(=O)n1N)CC(C)(C)OC3	none
CCOc1ccc(N)c(SSc2cc(OCC)ccc2N)c1	MrgX1 agonist 29
COc1ccc(CC(=O)Nc2ccccc2N2CCOCC2)cc1OC	none
